{"data": "Measured values collected from several papers", "organism": "Mycolicibacterium smegmatis", "effect on": "microbial growth", "note": "Each line is one published result; the experiments were not run side by side."}
{"Compound": "Cc1nc2sccn2c1C(=O)N1CCN(CCn2cc(CSc3nc4ccccc4[nH]3)nn2)CC1", "setting": "72 h", "endpoint": "IC50", "value": "16.4 µM"}
{"Compound": "CC(C)=CCC/C(C)=C/CNCCNC1C2CC3CC(C2)CC1C3 (stereo not shown)", "setting": "48 h", "endpoint": "IC50", "value": "2.5 µM"}
{"Compound": "CCCCCc1ccc(-c2c[nH]c(N)n2)cc1", "system": "ATCC700084 MC^2155", "setting": "48 h", "endpoint": "MIC", "value": "200 µM"}
{"Compound": "Cc1nc2sc3ccccc3n2c1C(=O)N1CCN(CCn2cc(-c3ccc(C(C)(C)C)cc3)nn2)CC1", "setting": "72 h", "endpoint": "IC50", "value": "34.6 µM"}
{"Compound": "O=C(N/N=C/c1ccc([N+](=O)[O-])o1)c1ccc(O)cc1", "system": "ATCC14468", "endpoint": "MIC90", "value": "> 1000 µg/mL"}
{"Compound": "Cc1nc2sc3ccccc3n2c1C(=O)N1CCN(Cc2cn(-c3ccc([N+](=O)[O-])cc3)nn2)CC1", "setting": "72 h", "endpoint": "IC50", "value": "> 128 µM"}
{"Compound": "NNC(=O)c1ccncc1", "test": "resazurin", "system": "MC^2155", "setting": "24 h", "endpoint": "MIC", "value": "5 µg/mL"}
{"Compound": "O=C(N[C@H](CO)[C@H](O)c1ccc([N+](=O)[O-])cc1)C(Cl)Cl", "system": "ATCC14468", "endpoint": "MIC90", "value": "125 µg/mL"}
{"Compound": "COCCOc1ccc(-c2c[nH]c(N)n2)cc1", "system": "ATCC700084 MC^2155", "setting": "48 h", "endpoint": "MIC", "value": "> 200 µM"}
{"Compound": "CC(C)=CCC/C(C)=C/C(=O)O", "setting": "48 h", "endpoint": "IC50", "value": "> 500 µM"}
{"Compound": "CO[C@H]1/C=C/O[C@@]2(C)Oc3c(C)c(O)c4c(O)c(c(/C=N/N5CCN(C)CC5)c(O)c4c3C2=O)NC(=O)/C(C)=C\\C=C\\[C@H](C)[C@H](O)[C@@H](C)[C@@H](O)[C@@H](C)[C@H](OC(C)=O)[C@@H]1C", "test": "disc diffusion", "setting": "15 µg/disc", "endpoint": "inhibition zone", "value": "14 mm"}
{"Compound": "CCCc1ccc(-c2c[nH]c(N)n2)cc1", "system": "ATCC700084 MC^2155", "setting": "48 h", "endpoint": "MIC", "value": "200 µM"}
{"Compound": "NC1C2CC3CC(C2)CC1C3 (stereo not shown)", "setting": "48 h", "endpoint": "IC50", "value": "> 500 µM"}
